Experimental data reported in ChEMBL document CHEMBL3865807, “Syntheses and photodynamic activity of some glucose-conjugated BODIPY dyes” (Eur J Med Chem, 2016).
Activity calls are given as the source filed them. The calls are words filed in the database; no cut-off is given here.

Key:
[1] = Cytotoxicity against human A549 cells assessed as decrease in cell viability up to 200 uM after 48 hrs under dark condition by MTT assay; type: toxicity, cell-based; details: a549, 48 h
How it was run: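 Dark toxicity: A549 cells treated as in the MTT protocol (1 h compound exposure, serum-free medium, washed) with no light, then assessed at 48 h by MTT (0.5 mg/mL, 6 h, formazan in HCl/SDS, A550).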

[2] = Cell cycle arrest in human A549 cells assessed as accumulation at subG1 phase at 2.5 uM preincubated for 1 hr followed by 0.77 mW/cm2 white light irradiation for 80 mins measured after 24 hrs in presence of 5 mM of NAC by propidium iodide staining based flow cytometry (reference value: 8.2 +/- 1.1%); type: functional
[3] = Cytotoxicity against human L-132 cells assessed as reduction in cell viability at 50 uM under dark condition by MTT assay; type: toxicity, cell-based; details: l132, 50 µM
[4] = Photocytotoxicity against human A549 cells assessed as decrease in cell viability preincubated for 1 hr followed by 0.77 mW/cm2 white light irradiation for 80 mins measured after 24 hrs by MTT assay; type: functional, cell-based; details: A549, light or radiation study
How it was run: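 IC50 from MTT: A549 cells (1×10^4/well) given graded compound concentrations 1 h in serum-free DMEM (vehicle ≤0.1% DMSO), washed, photo-exposed 80 min at 0.77 mW/cm², regular medium 24 h; MTT 0.5 mg/mL 6 h, A550; viability relative to vehicle control; four replicates, three experiments, mean ± SEM.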

A549 [5] = experiment: Induction of apoptosis in human A549 cells assessed as accumulation at subG1 phase at 5 to 50 uM preincubated for 1 hr followed by 0.77 mW/cm2 white light irradiation for 30 mins measured after 24 hrs by propidium iodide staining based flow cytometry relative to control; type: functional
How it was run: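 Cells exposed 1 h to compound (5-50 µM; vehicle 0.1% DMSO), washed, then irradiated (0.77 mW/cm²) for 0, 30 or 80 min; after serum addition kept 24 h. PI/RNase A staining in hypotonic 0.1% citrate-0.1% Triton X-100, 30 min, 37 °C; sub-G1 peak by flow cytometry, debris gated out, ≥2×10^4 cells; five replicates, mean ± SEM.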

A549 [6] = experiment: Induction of apoptosis in human A549 cells assessed as increase in caspase 8 activity at 2.5 uM preincubated for 1 hr followed by 0.77 mW/cm2 white light irradiation for 80 mins measured after 16 hrs by fluorimetric method relative to control; type: functional
How it was run: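 A549 cells (1×10^6) given compound 2.5 µM for 1 h, then light 80 min; caspase activities measured at 16 h in whole-cell extracts with kits, colorimetric for caspase-3 and fluorimetric for caspase-8; untreated photo-exposed cells as control; five replicates, mean ± SEM.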

A549 [7] = experiment: Induction of apoptosis in human A549 cells assessed as decrease in pro-caspase 3 level at 2.5 uM preincubated for 1 hr followed by in 0.77 mW/cm2 white light irradiation for 80 mins by immunoblot analysis; type: functional, cell-based; details: TDE = time-dependent effect
How it was run: (§1)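 Whole-cell extracts from A549 cells (1×10^6) treated with 0 or 2.5 µM compound, photo-exposed 80 min, lysed in Tris pH 7.4/NaCl/EDTA/Triton with protease inhibitors; 30 µg protein on 12% SDS-PAGE, nitrocellulose, milk block, caspase-3 antibody overnight 4 °C, HRP secondary, chemiluminescence; band ratio to normal control (=1) after loading-control normalisation.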

Bos taurus = species: Bos taurus; experiment: Binding affinity to calf thymus duplex DNA assessed as decrease in intensities of maximum absorption at 50 uM by spectrophotometric titration analysis
[8] = Drug uptake in human A549 cells assessed as mean fluorescence intensity at 2.5 uM after 8 hrs by flow cytometry (reference value: 5.4 +/- 1.5); type: ADME, cell-based; details: a549, 8 h
A549 [9] = experiment: Photocytotoxicity in human A549 cells assessed as decrease in cell survival at 2.5 uM preincubated for 1 hr followed by 0.77 mW/cm2 white light irradiation for 80 mins measured after 24 hrs in presence of caspase 9 inhibitor Z-LEHD-FMK by MTT assay; type: functional, cell-based
How it was run: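 Cells pre-incubated 1 h with caspase-9 inhibitor Z-LEHD-FMK (20 µM), then compound 2.5 µM for 1 h and light 80 min (0.77 mW/cm²); viability at 24 h by MTT; five replicates, mean ± SEM.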

[10] = Photocytotoxicity against human L-132 cells at 50 uM using 0.77 mW/cm2 white light irradiation by MTT assay; type: toxicity, cell-based; details: l132, 50 µM
[11] = (§2) Cell cycle arrest in human A549 cells assessed as accumulation at subG1 phase at 2.5 uM preincubated for 1 hr followed by 0.77 mW/cm2 white light irradiation for 80 mins measured after 24 hrs by propidium iodide staining based flow cytometry (reference value: 8.2 +/- 1.1%); type: functional
[12] = as §2, with “hrs in presence of 50 uM of beta-carotene” for “hrs”; type: functional
A549 [13] = experiment: Induction of apoptosis in human A549 cells assessed as pro-caspase 3 level at 2.5 uM preincubated for 1 hr followed by 0.77 mW/cm2 white light irradiation for 80 mins measured after 24 hrs by immunoblot analysis relative to control; type: functional; how it was run: as §1
A549 [14] = experiment: Induction of morphological changes in human A549 cells assessed as cell shrinking up to 2.5 uM preincubated for 1 hr followed by 0.77 mW/cm2 white light irradiation for 80 mins measured after 24 hrs by phase contrast microscopy; type: functional, cell-based
How it was run: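 A549 cells (1×10^5/well) on coverslips given vehicle (0.1% DMSO) or compound (0.625, 1.25, 2.5 µM) for 1 h, then irradiated 80 min (0.77 mW/cm²); kept 24 h in regular medium and examined unstained by phase-contrast microscopy (40× objective); representative fields imaged; experiments done three times.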

A549 [15] = experiment: Induction of apoptosis in human A549 cells assessed as pro-caspase 3 level at 2.5 uM preincubated for 1 hr followed by 0.77 mW/cm2 white light irradiation for 80 mins measured after 16 hrs by immunoblot analysis relative to control; type: functional; how it was run: as §1
A549 [16] = experiment: Induction of apoptosis in human A549 cells assessed as pro-caspase 3 level at 2.5 uM preincubated for 1 hr followed by 0.77 mW/cm2 white light irradiation for 80 mins measured after 4 hrs by immunoblot analysis relative to control; type: functional; how it was run: as §1
[17] = Photocytotoxicity against human WI38 cells at 50 uM using 0.77 mW/cm2 white light irradiation by MTT assay; type: toxicity, cell-based; details: wi-38, 50 µM
[18] = Drug uptake in cytoplasm of human A549 cells at 1 uM after 0.25 to 3 hrs by Hoechst 33342 staining based fluorescence microscopy; type: ADME, cell-based; details: a549, 1 µM
How it was run: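 A549 cells on coverslips loaded with dyes (1 µM) for 0.25, 0.5, 1, 2 or 3 h at 37 °C, washed, counterstained with Hoechst 33342 (10 µM), mounted in 70% glycerol; red dye and blue nuclear fluorescence imaged by fluorescence microscopy (40×) and overlaid.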

[19] = Drug uptake in human A549 cells assessed as mean fluorescence intensity at 2.5 uM after 24 hrs by flow cytometry (reference value: 5.4 +/- 1.5); type: ADME, cell-based; details: a549, 24 h

CCC1=C(C)C2=C(C)c3c(C)c(CC)c(C)n3[B-](F)(F)[N+]2=C1/C=C/c1ccc(O[C@H]2O[C@H](CO)[C@@H](O)[C@H](O)[C@H]2O)cc1
Activity [1]: Non-Toxic | Activity [2]: 46.5% | Activity [3]: Non-Toxic | IC50 [4]: 2700 nM | fold change (FC) (A549 [5]): 2.8 - 3.3 | fold change (FC) (A549 [6]): 6.2 | Activity (A549 [7]): Tde | Activity (Bos taurus): Active | Flu intensity [8]: 49.4 to 58.4 | Activity (A549 [9]): Active | Activity [10]: 5 to 7% | Activity [11]: 68.8% | Activity [12]: 51.8% | fold change (FC) (A549 [13]): 0.2 | Activity (A549 [14]): Active | fold change (FC) (A549 [15]): 0.6 | fold change (FC) (A549 [16]): 0.8 | Activity [17]: 5 to 7% | Drug uptake [18]: Active | Flu intensity [19]: 46.7
